ChEMBL document CHEMBL6109076, “Design and synthesis of novel thioether analogs as promising antiviral agents: In vitro activity against enteroviruses of interest” (Eur J Med Chem, 2025)

Tests used:
Coxsackievirus = test: Antiviral activity against Coxsackievirus A24 UVE/CV-A24/2010/LA/HFMK14 infected in human MRC5 cells assessed as […]; assay type: functional, organism-based; details: UVE/CV-A24/2010/LA/HFMK14, MRC5
Human echovirus 30 = test: Antiviral activity against Echovirus 30 strain UVE/E-30/2013/FR/4-MRS2013 infected in human MRC5 cells assessed as […]; assay type: functional, organism-based, Echovirus E30; details: Enterovirus B, UVE/E-30/2013/FR/4-MRS2013, MRC5
Procedure, shortened: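 MRC-5 cells seeded the day before infection in assay medium with 2.5 % FBS. After 24 h, compounds added as eight ½ dilutions, then virus added. On day 3 post-infection, supernatant harvested and viral RNA quantified by RT-qPCR (pan-enterovirus probe/primers, synthetic RNA standard curve). Inhibition calculated relative to four virus control wells per plate. EC50 obtained by nonlinear regression (log(inhibitor) vs response, variable slope, three parameters); two independent experiments.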

[1] = Cytotoxicity against human MRC5 cells; assay type: toxicity, cell-based
Procedure, shortened: (§1)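 CC50 was measured in parallel on compound-treated uninfected cells, run alongside the antiviral assay. Cells were seeded one day ahead in assay medium with 2.5 % FBS (RD at 50000 cells/well) and held at 37 °C, 5 % CO2; MRC-5 were grown in BME with 10 % FBS. Compounds were added as eight ½ dilutions. CC50 came from nonlinear regression (log(inhibitor) vs response, variable slope, three parameters); median ± std of two independent experiments.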

[2] = Selectivity index, ratio of CC50 for cytotoxicity against human MRC5 cells to EC50 for antiviral activity against Enterovirus A71 infected in human MRC5 cells; assay type: toxicity, cell-based; details: read-out: Selectivity Index
[3] = Selectivity index, ratio of CC50 for cytotoxicity against human MRC5 cells to EC50 for antiviral activity against Coxsackievirus A24 UVE/CV-A24/2010/LA/HFMK14 infected in human MRC5 cells; assay type: toxicity, cell-based; details: read-out: Selectivity Index
Procedure, shortened: (§2)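 In MRC-5 cells, SI = CC50/EC50. EC50 comes from the 3-day RT-qPCR viral RNA inhibition assay with eight ½ dilutions. CC50 was measured in parallel on compound-treated uninfected MRC-5 cells. Both values derived by nonlinear regression (three-parameter, variable slope); two independent experiments.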

Enterovirus A71 [4] = test: Antiviral activity against Enterovirus A71 Laos2011 HFMD18T infected in human RD cells assessed as reduction in viral replication incubated for 72 hrs by RT-qPCR analysis; assay type: functional, organism-based; details: Enterovirus A
[5] = Cytotoxicity against human RD cells; assay type: toxicity, cell-based; procedure, shortened: as §1
Enterovirus A71 [6] = test: Antiviral activity against Enterovirus A71 Laos2011 HFMD18T infected in human MRC5 cells assessed as reduction in viral replication incubated for 72 hrs by RT-qPCR analysis; assay type: functional, organism-based; details: Enterovirus A, MRC5, 72 h
[7] = Selectivity index, ratio of CC50 for cytotoxicity against human RD cells to EC50 for antiviral activity against Enterovirus A71 infected in human RD cells
[8] = Cytotoxicity against Chinese hamster CHO cells
Enterovirus A71 [9] = test: Antiviral activity against Enterovirus A71 Laos2011 HFMD18T infected in human RD cells assessed as inhibition of viral RNA copies measured per ml of supernatant at 10 uM treated 4 hr post infection measured after 72 hrs; assay type: functional; details: Enterovirus A
Enterovirus A71 [10] = test: Antiviral activity against Enterovirus A71 Laos2011 HFMD18T infected in human RD cells assessed as inhibition of viral RNA copies measured per ml of supernatant at 10 uM measured after 72 hrs; details: Enterovirus A
Enterovirus A71 [11] = test: Antiviral activity against Enterovirus A71 Laos2011 HFMD18T infected in human RD cells assessed as RNA copies measured per ml of supernatant at 10 uM treated 4 hr post infection measured after 72 hrs; assay type: functional
Enterovirus A71 [12] = test: Antiviral activity against Enterovirus A71 Laos2011 HFMD18T infected in human RD cells assessed as RNA copies measured per ml of supernatant at 10 uM treated 1 hr post infection measured after 72 hrs
Enterovirus A71 [13] = test: Antiviral activity against Enterovirus A71 Laos2011 HFMD18T infected in human RD cells assessed as inhibition of viral RNA copies measured per ml of supernatant at 10 uM treated at time of infection measured after 72 hrs; assay type: functional; details: Enterovirus A
Enterovirus A71 [14] = test: Antiviral activity against Enterovirus A71 Laos2011 HFMD18T infected in human RD cells assessed as RNA copies measured per ml of supernatant at 10 uM treated at time of infection measured after 72 hrs; assay type: functional
[15] = Selectivity index, ratio of CC50 for cytotoxicity against human MRC5 cells to EC50 for antiviral activity against Echovirus 30 strain UVE/E-30/2013/FR/4-MRS2013 infected in human MRC5 cells; assay type: toxicity, cell-based; details: read-out: Selectivity Index; procedure, shortened: as §2
Enterovirus A71 [16] = test: Antiviral activity against Enterovirus A71 Laos2011 HFMD18T infected in human RD cells assessed as RNA copies measured per ml of supernatant at 10 uM pretreated 1 hr before infection measured after 72 hrs relative to control; assay type: functional
Enterovirus A71 [17] = test: Antiviral activity against Enterovirus A71 Laos2011 HFMD18T infected in human RD cells assessed as inhibition of viral RNA measured per ml of supernatant at 10 uM pretreated 1 hr before infection measured after 72 hrs; assay type: functional; details: Enterovirus A

| Compound | EC50 (Enterovirus A71 [4]) [µM] | CC50 [5] [µM] | EC50 (Enterovirus A71 [6]) [µM] | selectivity ratio [7] | also measured |
| --- | --- | --- | --- | --- | --- |
| OCc1ccc(-c2ccc(SCc3ccc(-n4cncn4)cc3)nc2)cc1 | – | – | – | – | EC50 (Coxsackievirus): 23.2 µM; EC50 (Human echovirus 30): > 40 µM; CC50 [1]: > 40 µM; selectivity ratio [2]: > 181; selectivity ratio [3]: > 1.7 |
| OCc1cccc(-c2ccc(SCc3ccc(-n4cncn4)cc3)nc2)c1 | 2.78 | > 40 | 22 | > 14 | CC50 [1]: > 40 µM; selectivity ratio [2]: > 1.8 |
| c1ncn(-c2ccc(CSc3ccc(-c4ccc5cn[nH]c5c4)cc3)cc2)n1 | > 40 | – | – | – | – |
| c1ccc2oc(-c3ccc(SCc4ccc(-n5cncn5)cc4)cc3)cc2c1 | > 40 | – | – | – | – |
| Cn1cc(-c2ccc(CSc3ccc(-c4ccc5ccccc5c4)cn3)cc2)cn1 | 12 | > 40 | 22.4 | > 3.3 | CC50 [1]: > 40 µM; selectivity ratio [2]: > 1.8 |
| CN(C)c1ncc(-c2ccc(CSc3ccc(-c4ccc(CO)cc4)cn3)cc2)cn1 | > 40 | – | – | – | – |
| O=C1NC(SCc2ccc(-n3cncn3)cc2)=N/C1=C\c1c[nH]c2ccccc12 | 4.65 | 96.3 | > 40 | 20.7 | CC50 [8]: 33.6 µM |
| c1ccc2cc(-c3ccc(SCc4ccc(-n5cncn5)cc4)nc3)ccc2c1 | 1.86 | 23.5 | 3.25 | 15.4 | inhibition at 10 µM (Enterovirus A71 [9]): < 90%; EC50 (Coxsackievirus): 0.99 µM; inhibition at 10 µM (Enterovirus A71 [10]): > 90%; Activity (Enterovirus A71 [11]): 0.7 log10/ml; Activity (Enterovirus A71 [12]): 1.14 log10/ml; CC50 [8]: 43.2 µM; inhibition at 10 µM (Enterovirus A71 [13]): > 90%; Activity (Enterovirus A71 [14]): 1.25 log10/ml; EC50 (Human echovirus 30): 0.4 µM; selectivity ratio [15]: > 100; Activity (Enterovirus A71 [16]): 1.5 log10/ml; CC50 [1]: > 40 µM; selectivity ratio [2]: > 12; selectivity ratio [3]: > 40; inhibition at 10 µM (Enterovirus A71 [17]): > 90% |
| c1ccc2cc(-c3ccc(SCc4ccc(-n5cncn5)cc4)cc3)ncc2c1 | 4.3 | 30.5 | 1.15 | 6.62 | EC50 (Coxsackievirus): 1.22 µM; CC50 [8]: 31.3 µM; EC50 (Human echovirus 30): 0.41 µM; selectivity ratio [15]: > 100; CC50 [1]: > 40 µM; selectivity ratio [2]: > 25; selectivity ratio [3]: > 32 |
| Cn1cc(-c2ccc(SCc3ccc(-n4cncn4)cc3)nc2)cn1 | 4.38 | – | 0.57 | – | – |
| CCNc1ncc(-c2ccc(CSc3ccc(-c4ccc(CO)cc4)cn3)cc2)cn1 | > 40 | – | – | – | – |
| OCc1ccc(-c2ccc(SCc3ccc(-c4cnc(N5CCOCC5)nc4)cc3)nc2)cc1 | > 40 | – | – | – | – |
| Nc1ncc(-c2ccc(CSc3ccc(-c4ccc(CO)cc4)cn3)cc2)cn1 | 24.7 | 44.7 | < 0.37 | 1.81 | CC50 [8]: 36.9 µM; CC50 [1]: > 20 µM; selectivity ratio [2]: > 54 |
| c1ccc(Cn2cc(-c3ccc(CSc4ccc(-c5ccc6ccccc6c5)cn4)cc3)cn2)cc1 | 22.3 | – | – | – | – |
| CN1CCN(c2ncc(-c3ccc(CSc4ccc(-c5ccc(CO)cc5)cn4)cc3)cn2)CC1 | > 40 | – | – | – | – |
| c1ccc2cc(-c3ccc(SCc4ccc(-n5cncn5)cc4)cc3)ccc2c1 | > 40 | – | – | – | – |
| c1ncn(-c2ccc(CSc3ccc(-c4ccc5[nH]ccc5c4)cc3)cc2)n1 | > 40 | – | – | – | – |
| CN(C)c1ccc(-c2ccc(CSc3ccc(-c4ccc5ccccc5c4)cn3)cc2)cc1 | > 40 | – | – | – | – |
| Cc1noc(C)c1-c1ccc(CSc2ccc(-c3ccc4ccccc4c3)cn2)cc1 | 22.3 | > 40 | > 40 | > 1.8 | – |
| CN(C)c1cccc(-c2ccc(CSc3ccc(-c4ccc5ccccc5c4)cn3)cc2)c1 | > 40 | – | – | – | – |
| c1ccc2cc(-c3ccc(SCc4ccc(-n5cncn5)cc4)nc3)ncc2c1 | 22.1 | > 40 | > 20 | > 1.8 | – |
| COc1ncc(-c2ccc(CSc3ccc(-c4ccc(CO)cc4)cn3)cc2)cn1 | > 40 | – | – | – | – |
| c1ccc2c(-c3ccc(SCc4ccc(-n5cncn5)cc4)nc3)cccc2c1 | > 40 | – | – | – | – |
| CCOc1noc2cc(OCCC3CCN(c4ccc(C)nn4)CC3)ccc12 [VAPENDAVIR] | – | > 63 | – | – | CC50 [1]: > 20 µM |
